Converted amounts (≈) assume the structure as drawn.
Columns and labels:
[1] = Half-life measured on Escherichia coli SR58 in BHI medium; value ranges from 1-3; format: ADME, organism-based; settings: Escherichia coli SR58 culture
[2] = Half-life measured in 0.1 M KPO4 buffer at PH 7; format: ADME; settings: 0.1 M potassium phosphate buffer
Summary of the method: (§1)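 Decay followed as loss of UV absorbance at each compound's absorbance maximum in 0.1 M potassium phosphate, pH 7.0, 0.05–1.0 mM compound. Decay first order; half-life taken as time to 50% absorbance loss, from linear regression, given as mean ± standard deviation.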

[3] = Half-life measured on Bacteroides fragilis in BHIS medium; format: ADME, organism-based; settings: Bacteroides fragilis culture
Escherichia coli [4] = assay: Minimum inhibitory concentration measured against Escherichia coli EE128 strain (Uvr+ RecA-); format: functional
Summary of the method: (§2)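 Compounds serially diluted 2-fold in BHIS medium containing 5% Me2SO. Each well inoculated with bacteria from a stationary-phase culture, suspension at 10^7 cfu/mL. Incubated anaerobically at 37 °C in Gaspak jars; growth read after 17 h.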

Escherichia coli [5] = assay: Minimum inhibitory concentration measured against Escherichia coli EE349 strain (UvrB- Rec+); format: functional; summary of the method: as §2
Clostridium perfringens = assay: Minimum inhibitory concentration measured against Clostridium perfringens strain; format: functional
Summary of the method: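 Twofold serial dilutions in BHIS medium with 5% Me2SO; each well inoculated with stationary-phase bacterial suspension (10^7 cfu/mL). Plates incubated anaerobically at 37 °C in Gaspak jars; growth scored after 17 h.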

Escherichia coli [6] = assay: Minimum inhibitory concentration measured against Escherichia coli SR58 strain (RecA- UvrB-); format: functional; summary of the method: as §2
Escherichia coli [7] = assay: Minimum inhibitory concentration measured against Escherichia coli AB1157 strain (Uvr+ Rec+); format: functional; summary of the method: as §2
Escherichia coli [8] = assay: Minimum inhibitory concentration measured against Escherichia coli AB1885 strain (UvrB- Rec+); format: functional; summary of the method: as §2
Bacteroides fragilis = assay: Minimum inhibitory concentration measured against Bacteroides fragilis strain; format: functional; summary of the method: as §2
[9] = Half-life measured on Escherichia coli SR58 in BHI medium; value ranges from 3-4; format: ADME, organism-based; settings: Escherichia coli SR58 culture
[10] = Half-life measured in BHI spent medium; format: ADME
Summary of the method: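 Spent BHI medium prepared by removing E. coli by centrifugation and filtration after maximal logarithmic growth. Compound at 0.05–1.0 mM; UV absorbance at its maximum followed. First-order half-life (time to 50% absorbance loss) from linear regression, mean ± standard deviation.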

[11] = Half-life measured on Escherichia coli SR58 in BHI medium; value ranges from 4-6; format: ADME, organism-based; settings: Escherichia coli SR58 culture
[12] = Half-life measured in 0.1 M KPO4 buffer atPH 7; format: ADME; settings: 0.1 M potassium phosphate buffer, pH 7; summary of the method: as §1

Compound | half-life [1] | half-life [2] | half-life [3] | MIC (Escherichia coli [4]) | MIC (Escherichia coli [5]) | MIC (Clostridium perfringens) | MIC (Escherichia coli [6]) | MIC (Escherichia coli [7]) | MIC (Escherichia coli [8]) | MIC (Bacteroides fragilis) | half-life [9] | half-life [10] | half-life [11] | half-life [12]
O=Nc1[nH]cnc1-c1ccccc1 | 1 min | 330 min | < 2 min |  |  |  |  |  |  |  |  |  |  | 
Cn1cnc(-c2ccccc2)c1[N+](=O)[O-] |  |  |  | 30 µM (≈ 6.1 µg/mL) | 100 µM (≈ 20.3 µg/mL) | 15 µM (≈ 3.05 µg/mL) | 8 µM (≈ 1.63 µg/mL) | > 500 µM | > 500 µM | < 2 µM |  |  |  | 
Cn1cnc(-c2ccccc2)c1N=O |  | 540 min | < 2 min |  |  |  |  |  |  |  | 3 min | 40 min |  | 
Cn1cnc(N=O)c1-c1ccccc1 |  |  | < 2 min |  |  |  |  |  |  |  |  | 160 min | 4 min | > 600 min
Cn1cnc([N+](=O)[O-])c1-c1ccccc1 |  |  |  | > 500 µM | ≥ 500 µM | > 500 µM | 500 µM (≈ 102 µg/mL) | > 500 µM | > 500 µM | 500 µM (≈ 102 µg/mL) |  |  |  | 
O=[N+]([O-])c1[nH]cnc1-c1ccccc1 |  |  |  |  |  | 250 µM (≈ 47.3 µg/mL) | 130 µM (≈ 24.6 µg/mL) | > 500 µM | > 500 µM | 30 µM (≈ 5.68 µg/mL) |  |  |  | 
Cc1ncc([N+](=O)[O-])n1CCO [METRONIDAZOLE] |  |  |  | 600 µM (≈ 103 µg/mL) | > 600 µM | 13 µM (≈ 2.23 µg/mL) | 100 µM (≈ 17.1 µg/mL) | > 500 µM | > 500 µM | 6 µM (≈ 1.03 µg/mL) |  |  |  | 

Source: ChEMBL document CHEMBL1124026, “Nitrosoimidazoles: highly bactericidal analogues of 5-nitroimidazole drugs” (J Med Chem, 1988)
